The values that follow come from article PMC9811456 (Molecular Pharmaceutics, 2022).

Series [1] has as its system MCMV (Smith). Nature of the series: Antiviral qPCR assay, MCMV in MEF cells. It counts as cell-based, murine cytomegalovirus. To be noted: CC50/EC50.
The subject of series [2] is HCMV (AD169). Briefly: Antiviral CPE assay, HCMV AD169. It counts as cell-based, human cytomegalovirus. To be noted: CC50/EC50.
Series [3] deals with HHV-8 (BCBL-1). Briefly: Antiviral qPCR assay, HHV-8. It counts as cell-based, human herpes virus 8. The settings on record: for SI HHV-8 (BCBL-1): CC50/EC50; for EC50: Homo sapiens, BCBL1, 168 h, read-out: EC50 HHV-8 (BCBL-1).
For series [4], the system named is human adenovirus type 6 (AdV 6), strain tonsil 99 (HAdV-C6). Nature of the series: Hamster model of AdV. The format is in vivo, immunosuppressed male Syrian hamsters. To be noted: IP, 37 mg/kg induction then 20 mg/kg three times weekly. In outline: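 Male Syrian hamsters were immunosuppressed with IP cyclophosphamide (140 mg/kg induction, then 100 mg/kg). They received IV 3 × 10^10 pfu/kg AdV 6. There were 7 groups (n = 15), including uninfected vehicle and drug-only (1 mg/kg PO QD) controls. Test compound was given at 0.1, 0.3 or 1 mg/kg, and CDV IP (37, then 20 mg/kg thrice weekly) from day −1. Animals were weighed and observed daily. Liver TCID50 (HEK-293) was taken day 5, with serum transaminases. Survival was compared by log-rank and weight by mixed-effect analysis.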

For series [5], the system named is HCMV. To be noted: read-out: EC50 against CMV; cited from earlier work.
In series [6] the test system is vaccinia (Copenhagen). Briefly: microbe, parasite or virus in culture. It counts as cell-based.
Series [7] relates to EBV (Akata). Nature of the series: Antiviral qPCR assay, EBV. The format is cell-based, Epstein–Barr virus. The settings on record: for SI EBV (Akata): CC50/EC50; for EC50: human gammaherpesvirus 4, Akata, 72 h, read-out: EC50 EBV (Akata).
Series [8] relates to HSV-2. The settings on record: read-out: EC50 against HSV-2; published data ref 42; cited from earlier work.
Series [9] relates to HHV-6B (Z29). Nature of the series: Antiviral qPCR assay, HHV-6B. The format is cell-based, human herpes virus-6B. The settings on record: for SI HHV-6B (Z29): CC50/EC50; for EC50: Homo sapiens, MOLT-3, 168 h, read-out: EC50 HHV-6B (Z29).
The test system of series [10] is HSV-1. To be noted: read-out: EC50 against HSV-1; published data ref 42; cited from earlier work.
Series [11] has as its system BK virus (Gardner). Briefly: Antiviral qPCR assay, BK virus. To be noted: CC50/EC50. It counts as cell-based.
Series [12] deals with JC virus (MAD-4). Nature of the series: Antiviral qPCR assay, JC virus. The format is cell-based. The settings on record: for SI JC virus (MAD-4): CC50/EC50; for EC50: JC polyomavirus, COS-7, 168 h, read-out: EC50 JC virus (MAD-4).
Series [13] concerns ADV5 (Adenoid 75). Nature of the series: Antiviral CPE assay, ADV5. The settings on record: CC50/EC50. It counts as cell-based, adenovirus (AdV-5).
In series [14] the test system is human foreskin fibroblast (HFF) cells. Briefly: Intracellular conversion to CDV-PP, HFF model. The format is cell-based. The settings on record: 30 nM, 72 h. A digest of the protocol: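 Primary HFF cells (passage ≤10) were seeded at 6 × 10^6 per T-75 flask for 24 h. They were exposed in triplicate to 30 nM compound or vehicle in DMEM/2% FBS at 37 °C, 5% CO2 for 72 h, after preincubating the dosing solutions 24 h at 37 °C. Half the flasks were counted. The rest were rinsed in chilled saline and lysed in methanol:water 70:30. Prodrug, CDV and CDV-PP were measured by LC–MS/MS (5–2000 nM qualified range). Results are mean ± SD.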

For series [15], the system named is VZV. To be noted: read-out: EC50 against VZV; published data ref 42; cited from earlier work.
In series [16] the test system is HCMV (GDG^RK17). Briefly: Antiviral assay, HCMV GDGRK17. To be noted: CC50/EC50; single replicate. It counts as cell-based, human cytomegalovirus.
For series [17] the following is noted: cited from earlier work.
Series [18] has as its system VZV (Ellen). Nature of the series: microbe, parasite or virus in culture. It counts as cell-based, varicella-zoster virus.
The nature of series [19]: Oral pharmacokinetics and biodistribution in mice. The format is in vivo, male CFW mice.
Series [20] can be described thus: PK in mice after a single intravenous dose. It counts as in vivo. To be noted: mouse, plasma, 1 mg/kg.
Series [21] can be described thus: Metabolic stability in rat hepatocytes. The format is in vitro ADME. In outline:
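In hepatocyte stability, compound at 1 μM was incubated in duplicate with 0.5 × 10^6 cells/mL at 37 °C. Samples were taken over 2 h and quenched and precipitated with ice-cold methanol (1:1). The soluble fraction was analysed by LC–MS/MS.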

Series [22] relates to HSV2 (G). Nature of the series: microbe, parasite or virus in culture. The format is cell-based, herpesvirus 2 (HSV-2).
The test system of series [23] is HSV1 (E-377). Briefly: microbe, parasite or virus in culture. The format is cell-based, herpesvirus 1 (HSV-1).
Setting [24] is: equimolar oral doses, BCV vs NPP-669.

SMILES strings stand for the structures. Values joined by “and” are separate entries in the source; they are usually repeats but may differ in a detail not shown here. Equal entries are not always repeated. “Also recorded” adds a separate entry of the source.

On to `Nc1nc(O)c2ncn(COC(CO)CO)c2n1` [ganciclovir], for which the “SI MCMV (Smith)” value in [1] is listed as more than 19. Further, in [2], the “SI HCMV (AD169)” value is recorded as more than 92.
Turning to `Nc1ccn(C[C@@H](CO)OCP(=O)(O)O)c(=O)n1` [CDV, cidofovir], the “SI HHV-8 (BCBL-1)” value in [3] is listed as more than 67. Further, the EC50 in [3] is 1500 ± 700 nM; in series [5], approximately 1000 nM; in [6] (Orthopoxvirus vaccinia, HFF, read-out: EC50 vaccinia (Copenhagen)), 14.6 µM; in series [7], 10.1 ± 3.44 µM; in [8], 5 to 6 µM; in series [9], 7.09 ± 3.59 µM. The EC50 in [10] was 3 to 5 µM; in series [12], 18.4 ± 16 µM; in series [15], 500 nM. In addition, the “toxicity of the dose needed for antiviral efficacy” value in series [4] is recorded as “low-grade toxicity; also recorded: toxic dose”. In addition, the “SI vaccinia (Copenhagen)” value in [6] was more than 10. The “SI EBV (Akata)” value in series [7] is more than 10. The “SI HHV-6B (Z29)” value in series [9] is listed as 10. The “SI BK virus (Gardner)” value in [11] is more than 26. Moreover, in series [12], the “SI JC virus (MAD-4)” value was more than 8. Besides, the “SI ADV5 (Adenoid 75)” value in series [13] was more than 23. Besides, the “intracellular levels of CDV or CDV-PP” value in series [14] (below the detection limit) is not above 10 ng/mL. Also, in series [16], the “SI HCMV (GDG^RK17)” value is more than 1034.
Turning to `CCCCCCCCCCCCCCCCOCCCOP(=O)(O)CO[C@H](CO)Cn1ccc(N)nc1=O` [BCV, brincidofovir], in series [3], the “SI HHV-8 (BCBL-1)” value was 690 and the EC50 worked out at 1 nM. Besides, the GI toxicity result in [17] (daily doses at 10 mg/kg ref 36) was “GI toxicity was noted”. The NOAEL in series [17] (twice weekly, in rats over 13 weeks ref 36) is 15 mg/kg. Besides, the “SI VZV (Ellen)” value in series [18] (CC50/EC50) is reported as 114. Moreover, the 50% effective concentration (EC50) in series [18] (Human alphaherpesvirus 3, HFF, read-out: EC50 VZV (Ellen)) turned out to be 5 ± 5 nM. Also, in series [7], the “SI EBV (Akata)” value was more than 11 and the EC50 came to 0.09 ± 0.09 µM. Moreover, in [9], the “SI HHV-6B (Z29)” value stood at 16 and the EC50 was determined as 0.03 ± 0.02 µM. Also, in series [1], the “SI MCMV (Smith)” value is recorded as more than 244. The “SI BK virus (Gardner)” value in series [11] is 180. Also, in [19] (setting [24]), the “prodrug exposure in liver tissue” value was “significantly higher levels than NPP-669” and the “prodrug levels in intestinal tissue” value is given as “retained at substantially higher levels than NPP-669 in the intestinal tissue”. The “plasma levels over 24 h” value in series [19] (single oral dose, NPP-669 30 mg/kg, BCV equimolar (26 mg/kg)) was > 0.003 μM and > 2 ng/mL. In [12], the “SI JC virus (MAD-4)” value is more than 3 and the EC50 worked out at 0.35 ± 0.26 µM. In series [20], this molecule displayed an AUC of 171 ng·h/mL, a Cmax of 491 ng/mL, a Vd of 3.7 L/kg and a clearance of 122 mL/min/kg. Also, the half-life in series [20] is 24 min. In series [13], the “SI ADV5 (Adenoid 75)” value is 46. Also, the intracellular pro-drug level entry in series [14] is listed as “highest levels of intracellular pro-drug”. Further, in series [21], the half-life at 1 μM stood at 142 min and the hepatocyte CLint at 1 μM worked out at 9.73 µL/min/1e6 cells. Also, the “SI HCMV (AD169)” value in series [2] worked out at 540. Further, the “SI HSV2 (G)” value in [22] (CC50/EC50) is given as more than 50. Further, in series [22] (Human alphaherpesvirus 2, HFF, read-out: EC50 HSV2 (G)), the EC50 is 20 ± 10 nM. Moreover, in series [23] (CC50/EC50), the “SI HSV1 (E-377)” value is more than 33. In series [23] (Human alphaherpesvirus 1, HFF, read-out: EC50 HSV1 (E-377)), the EC50 was found to be 30 ± 20 nM.
